Assay [1] deals with MIN6. Description: Induction of insulin secretion in mouse MIN6 cells. The class given is functional, cell-based. An outline of the steps:
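Glucose-dependent insulin secretion measured in the mouse pancreatic beta-cell line MIN-6 across glucose levels.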

Assay [2] addresses T1, Hexokinase-2 (Homo sapiens) (UniProt P52789).
T1 sequence (whole entry): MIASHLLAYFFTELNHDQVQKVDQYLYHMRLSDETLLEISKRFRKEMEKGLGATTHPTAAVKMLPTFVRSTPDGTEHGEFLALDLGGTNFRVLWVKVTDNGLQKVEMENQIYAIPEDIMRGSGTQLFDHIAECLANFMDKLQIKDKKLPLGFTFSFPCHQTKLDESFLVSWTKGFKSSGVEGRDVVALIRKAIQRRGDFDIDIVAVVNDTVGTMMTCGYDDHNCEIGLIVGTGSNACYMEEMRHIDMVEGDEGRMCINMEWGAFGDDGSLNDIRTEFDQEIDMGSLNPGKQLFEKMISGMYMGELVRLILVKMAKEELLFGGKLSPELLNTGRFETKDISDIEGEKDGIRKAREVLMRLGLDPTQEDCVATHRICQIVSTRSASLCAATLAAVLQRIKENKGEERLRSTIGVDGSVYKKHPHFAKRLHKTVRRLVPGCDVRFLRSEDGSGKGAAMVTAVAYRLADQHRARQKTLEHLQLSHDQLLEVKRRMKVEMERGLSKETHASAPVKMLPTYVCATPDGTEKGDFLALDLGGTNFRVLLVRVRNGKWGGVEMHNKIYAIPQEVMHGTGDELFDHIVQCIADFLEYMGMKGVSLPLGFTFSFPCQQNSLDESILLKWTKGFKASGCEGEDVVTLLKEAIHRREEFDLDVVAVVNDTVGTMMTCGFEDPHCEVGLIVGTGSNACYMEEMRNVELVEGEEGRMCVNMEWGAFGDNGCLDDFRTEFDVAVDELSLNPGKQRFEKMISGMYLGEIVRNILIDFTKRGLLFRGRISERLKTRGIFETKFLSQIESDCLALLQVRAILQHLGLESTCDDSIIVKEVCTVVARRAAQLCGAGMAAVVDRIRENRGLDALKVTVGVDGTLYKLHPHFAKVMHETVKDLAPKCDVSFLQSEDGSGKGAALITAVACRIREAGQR
Description: Induction of hexokinase 2 (unknown origin). In outline: (§1)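 Selectivity tested in enzymatic hexokinase 1 and hexokinase 2 activity assays.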

For assay [3], the species on record is Mus musculus. Description: Antidiabetic activity in ob/ob mouse assessed as reduction in blood glucose level measured after subchronic treatment. The class given is functional, organism-based. An outline of the steps:
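ob/ob mice dosed orally and repeatedly in a subchronic study. Blood glucose, serum lipids and body weight were monitored.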

For assay [4], the species on record is Mus musculus. The assay is described as follows: Antidiabetic activity in C57BL/J mouse assessed as reduction in basal glucose level measured after acute treatment. Format: functional, organism-based. In outline: (§2)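 Basal blood glucose change followed after acute oral dosing in non-diabetic C57BL/J6 or diabetic ob/ob mice.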
Assay [5] concerns the target T2, Hexokinase-1 (Homo sapiens) (UniProt P19367).
T2 sequence (whole entry): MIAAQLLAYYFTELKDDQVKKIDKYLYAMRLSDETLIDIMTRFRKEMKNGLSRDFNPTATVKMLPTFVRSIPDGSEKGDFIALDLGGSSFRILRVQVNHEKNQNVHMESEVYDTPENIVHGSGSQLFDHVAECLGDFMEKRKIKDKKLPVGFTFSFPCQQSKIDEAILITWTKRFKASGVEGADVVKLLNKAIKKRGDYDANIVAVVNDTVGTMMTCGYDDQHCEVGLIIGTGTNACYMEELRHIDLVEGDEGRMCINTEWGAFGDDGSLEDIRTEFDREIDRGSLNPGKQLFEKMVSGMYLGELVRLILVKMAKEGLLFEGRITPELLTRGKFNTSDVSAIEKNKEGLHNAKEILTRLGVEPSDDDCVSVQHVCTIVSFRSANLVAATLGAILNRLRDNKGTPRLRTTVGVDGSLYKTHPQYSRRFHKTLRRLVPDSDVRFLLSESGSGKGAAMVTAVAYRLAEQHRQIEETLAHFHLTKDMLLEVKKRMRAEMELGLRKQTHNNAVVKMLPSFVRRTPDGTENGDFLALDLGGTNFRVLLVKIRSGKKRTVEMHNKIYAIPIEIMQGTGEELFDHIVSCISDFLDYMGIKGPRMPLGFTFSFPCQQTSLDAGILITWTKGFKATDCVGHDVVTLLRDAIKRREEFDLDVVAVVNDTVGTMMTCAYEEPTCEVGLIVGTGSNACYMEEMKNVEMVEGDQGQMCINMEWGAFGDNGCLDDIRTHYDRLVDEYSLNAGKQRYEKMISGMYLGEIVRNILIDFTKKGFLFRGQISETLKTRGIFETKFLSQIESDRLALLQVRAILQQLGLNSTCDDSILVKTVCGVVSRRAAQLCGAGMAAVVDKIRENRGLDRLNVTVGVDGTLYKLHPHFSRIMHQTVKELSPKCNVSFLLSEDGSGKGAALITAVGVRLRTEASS
The assay is described as follows: Induction of hexokinase 1 (unknown origin). An outline of the steps:
as §1

For assay [6], the species on record is Mus musculus. The assay is described as follows: Antidiabetic activity in ob/ob mouse assessed as reduction in basal glucose level measured after acute treatment. The class given is functional, organism-based. An outline of the steps: as §2
The species named for assay [7] is Mus musculus. The assay is described as follows: Increase in oral glucose tolerance in C57BL/J mouse. Format: functional, organism-based. In outline:
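C57BL/J6 mice given oral dosing followed by an oral glucose tolerance test. Plasma glucose was tracked over time and glucose AUC reduction calculated. Several doses were tested, including 50 and 150 mg/kg. Hypoglycemia risk was judged from the glucose profiles.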

In assay [8] the target is T3, Hexokinase-4 (Homo sapiens) (UniProt P35557).
T3 sequence (whole entry): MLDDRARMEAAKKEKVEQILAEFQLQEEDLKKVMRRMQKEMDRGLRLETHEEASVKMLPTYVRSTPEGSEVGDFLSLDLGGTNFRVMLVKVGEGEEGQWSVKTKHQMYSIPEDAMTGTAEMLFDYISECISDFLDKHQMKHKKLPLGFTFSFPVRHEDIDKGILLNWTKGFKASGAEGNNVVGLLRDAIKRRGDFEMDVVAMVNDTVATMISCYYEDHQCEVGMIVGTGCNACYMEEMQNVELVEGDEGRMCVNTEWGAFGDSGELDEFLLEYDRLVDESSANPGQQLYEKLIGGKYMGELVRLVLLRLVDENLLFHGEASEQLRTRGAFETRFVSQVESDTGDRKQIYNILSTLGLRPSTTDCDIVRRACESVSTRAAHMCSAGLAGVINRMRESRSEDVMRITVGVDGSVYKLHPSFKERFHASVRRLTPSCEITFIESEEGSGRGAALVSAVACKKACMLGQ
The assay is described as follows: Induction of human pancreatic glucokinase activity assessed as half maximal saturation concentration of glucose at 5 mM glucose concentration. An outline of the steps:
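Enzymatic assay with purified recombinant human pancreatic or liver glucokinase, read as fold increase in activity at 5.0 mM glucose. EC50 is the mean of at least duplicate runs. For the pancreatic enzyme, glucose S0.5 and Vmax were also determined.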

Each structure is given as a SMILES string. Active and inactive are the calls of the source. The calls are words filed in the database; no cut-off is given here.

As for `COC[C@H](C)Oc1cc(CCc2c(F)cccc2F)cc(C(=O)Nc2ccc(C(=O)O)cn2)c1`, the Activity result in assay [1] and in assay [7] was “Dose-dependent effect” throughout. Also, the result in assay [2] and in assay [5] was inactive. Moreover, the outcome in assay [3], in assay [4], in assay [6] and in assay [8] was Active.

(Values after ChEMBL document CHEMBL2311350, “Discovery of a novel phenylethyl benzamide glucokinase activator for the treatment of type 2 diabetes mellitus” (Bioorg Med Chem Lett, 2013).)
